Assay results as given in ChEMBL document CHEMBL3232843, “Novel pyrrolidine diketopiperazines selectively inhibit melanoma cells via induction of late-onset apoptosis” (J Med Chem, 2014).
Blank lines part the entries; values can stand above or below the molecule they belong to. The source made the active and inactive calls. The calls are words filed in the database; no cut-off is given here.

Columns and labels:
[1] = molecular target: T1, Protein deacetylase HDAC6 (Homo sapiens) (UniProt Q9UBN7); assay: Inhibition of HDAC6 (unknown origin) up to 100 uM
T1 sequence (whole entry): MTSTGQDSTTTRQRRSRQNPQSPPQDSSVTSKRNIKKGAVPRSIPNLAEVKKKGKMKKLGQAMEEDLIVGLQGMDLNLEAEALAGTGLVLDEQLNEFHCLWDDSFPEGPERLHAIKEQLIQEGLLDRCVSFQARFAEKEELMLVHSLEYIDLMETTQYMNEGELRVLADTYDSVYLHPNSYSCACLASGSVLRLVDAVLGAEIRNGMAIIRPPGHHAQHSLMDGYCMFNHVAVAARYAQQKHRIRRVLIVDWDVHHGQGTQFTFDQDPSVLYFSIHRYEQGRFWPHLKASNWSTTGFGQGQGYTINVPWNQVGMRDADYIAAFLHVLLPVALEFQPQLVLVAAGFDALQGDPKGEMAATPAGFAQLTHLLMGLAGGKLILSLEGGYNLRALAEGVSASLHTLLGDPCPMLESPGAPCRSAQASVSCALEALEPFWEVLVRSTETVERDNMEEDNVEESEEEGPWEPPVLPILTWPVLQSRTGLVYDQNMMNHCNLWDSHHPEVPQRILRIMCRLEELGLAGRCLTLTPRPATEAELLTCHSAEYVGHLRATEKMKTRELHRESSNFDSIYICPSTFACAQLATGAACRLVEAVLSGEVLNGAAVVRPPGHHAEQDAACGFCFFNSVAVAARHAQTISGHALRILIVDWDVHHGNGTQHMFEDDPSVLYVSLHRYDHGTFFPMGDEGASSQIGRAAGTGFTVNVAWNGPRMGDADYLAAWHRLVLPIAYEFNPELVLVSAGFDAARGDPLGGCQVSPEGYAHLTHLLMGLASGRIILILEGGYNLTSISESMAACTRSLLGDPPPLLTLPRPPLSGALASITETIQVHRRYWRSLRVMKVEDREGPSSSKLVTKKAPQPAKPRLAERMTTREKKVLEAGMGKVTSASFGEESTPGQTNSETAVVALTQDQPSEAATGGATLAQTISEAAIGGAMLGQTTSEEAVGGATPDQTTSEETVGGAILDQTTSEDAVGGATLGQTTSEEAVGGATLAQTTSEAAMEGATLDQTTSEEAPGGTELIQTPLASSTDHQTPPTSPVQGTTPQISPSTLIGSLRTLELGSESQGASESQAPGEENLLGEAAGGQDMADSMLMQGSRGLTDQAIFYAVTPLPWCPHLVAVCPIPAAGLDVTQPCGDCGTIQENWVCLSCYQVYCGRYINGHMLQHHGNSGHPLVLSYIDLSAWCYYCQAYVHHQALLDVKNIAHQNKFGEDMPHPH

[2] = molecular target: Histone deacetylase 1 (Homo sapiens) (UniProt Q13547); assay: Inhibition of HDAC1 (unknown origin) up to 100 uM
Sequence of Histone deacetylase 1 (Homo sapiens) (Q13547 whole entry): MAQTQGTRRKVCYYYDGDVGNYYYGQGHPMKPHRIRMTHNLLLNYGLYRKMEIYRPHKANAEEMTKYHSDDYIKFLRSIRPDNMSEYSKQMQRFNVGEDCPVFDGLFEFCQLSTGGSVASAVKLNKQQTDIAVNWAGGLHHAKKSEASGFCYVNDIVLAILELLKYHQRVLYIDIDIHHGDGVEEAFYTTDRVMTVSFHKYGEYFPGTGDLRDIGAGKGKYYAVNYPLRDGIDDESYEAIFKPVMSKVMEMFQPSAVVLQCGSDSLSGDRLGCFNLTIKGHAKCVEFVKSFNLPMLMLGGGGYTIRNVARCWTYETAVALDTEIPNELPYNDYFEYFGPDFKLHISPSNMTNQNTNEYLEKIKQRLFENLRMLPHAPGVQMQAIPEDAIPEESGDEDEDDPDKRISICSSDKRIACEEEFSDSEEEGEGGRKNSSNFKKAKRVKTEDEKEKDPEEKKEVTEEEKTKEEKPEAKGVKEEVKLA

[3] = molecular target: Histone deacetylase 2 (Homo sapiens) (UniProt Q92769); assay: Inhibition of HDAC2 (unknown origin) up to 100 uM
Sequence of Histone deacetylase 2 (Homo sapiens) (Q92769 whole entry): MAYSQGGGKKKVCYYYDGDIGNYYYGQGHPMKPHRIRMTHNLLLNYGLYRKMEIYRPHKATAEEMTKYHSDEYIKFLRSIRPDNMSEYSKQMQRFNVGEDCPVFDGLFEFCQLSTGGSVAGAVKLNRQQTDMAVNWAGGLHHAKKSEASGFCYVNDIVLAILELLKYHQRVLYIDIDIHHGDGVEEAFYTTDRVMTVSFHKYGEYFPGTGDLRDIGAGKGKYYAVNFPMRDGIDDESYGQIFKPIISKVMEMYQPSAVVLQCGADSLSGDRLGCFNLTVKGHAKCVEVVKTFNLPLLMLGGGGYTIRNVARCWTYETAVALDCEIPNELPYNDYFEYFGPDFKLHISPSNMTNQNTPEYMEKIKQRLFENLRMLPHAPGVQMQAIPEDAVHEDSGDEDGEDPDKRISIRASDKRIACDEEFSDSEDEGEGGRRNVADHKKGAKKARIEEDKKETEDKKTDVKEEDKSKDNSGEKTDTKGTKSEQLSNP

M14 [4] = assay: Cytotoxicity against human M14 cells assessed as cell viability at 100 uM after 48 hrs by CellTiter-Glo luminescence assay; format: functional, cell-based
Method in brief: (§1)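 M14 cells, 1250 per well, in serum-free DMEM. Compounds given in 10-point 1:3 dilution series starting at 100 µM; controls were gefitinib, doxorubicin and ionomycin. Incubated at 37 °C, 5% CO2. CellTiter-Glo luminescence read at 4, 24, 48 and 72 h. Viability normalized to media-only wells and 1% DMSO-treated wells.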

M14 [5] = assay: Cytotoxicity against human M14 cells assessed as cell viability at 100 uM after 24 hrs by CellTiter-Glo luminescence assay; format: functional, cell-based; method in brief: as §1
M14 [6] = assay: Cytotoxicity against human M14 cells assessed as cell viability at 100 uM after 4 hrs by CellTiter-Glo luminescence assay; format: functional, cell-based; method in brief: as §1
[7] = (§2) Cytotoxicity against mouse B16F10 cells expressing p53 mutant after 48 hrs by hexosaminidase assay; format: functional, cell-based; conditions: B16-F10, 48 h
Method in brief: (§3)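 SK-MEL-28 or B16/F10 cells plated in 96-well plates, grown overnight, then treated with 0–50 µM compound for 48 h. Cells washed with PBS, given hexosaminidase substrate for 30 min at 37 °C, then developer. Absorbance read at 405 nm. Percent viability = treated/control absorbance × 100.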

B16-F10 = assay: as §2; format: functional, cell-based; method in brief: as §3
SK-MEL-28 = assay: Cytotoxicity against human SK-MEL-28 cells expressing B-raf V600E mutant after 48 hrs by hexosaminidase assay; format: functional, cell-based; method in brief: as §3
M14 [8] = assay: Cytotoxicity against human M14 cells after 72 hrs by CellTiter-Glo luminescence assay; format: functional, cell-based; conditions: for IC50: M14, 72 h
Method in brief: (§4)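 1250 cells per well in serum-free medium (F12 for CHO-K1 and A549, DMEM for M14). Compounds given as 10-point 1:3 serial dilutions from a 300 µM stock, plus a gefitinib control. Incubated 72 h at 37 °C, 5% CO2. CellTiter-Glo added for 15 min at room temperature, then luminescence read. Viability normalized to media-only wells (0%) and 1% DMSO wells (100%). Run in triplicate.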

M14 [9] = assay: Cytotoxicity against human M14 cells at 100 uM after 72 hrs by CellTiter-Glo luminescence assay; format: functional; conditions: M14, 72 h; method in brief: as §4
[10] = Cytotoxicity against CHOK1 cells at 100 uM after 72 hrs by CellTiter-Glo luminescence assay; format: cell-based, Cricetulus griseus; conditions: chinese hamster, CHO-K1 cells; read-out: INH; method in brief: as §4
A549 [11] = assay: Cytotoxicity against human A549 cells at 100 uM after 72 hrs by CellTiter-Glo luminescence assay; format: functional; conditions: A549, 72 h; method in brief: as §4
A549 [12] = assay: Cytotoxicity against human A549 cells after 72 hrs by CellTiter-Glo luminescence assay; format: functional, cell-based; conditions: A549, 72 h; method in brief: as §4
[13] = Cytotoxicity against CHOK1 cells after 72 hrs by CellTiter-Glo luminescence assay; format: cell-based; conditions: Cricetulus griseus, CHO-K1, 72 h; method in brief: as §4
M14 [14] = assay: Induction of apoptosis human M14 cells assessed as caspase activity after 4 to 24 hrs using DEVD peptide as substrate by ApoTox-Glo triplex assay; format: functional, cell-based
Method in brief: (§5)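 M14 cells, 1250 per well, in serum-free DMEM, settled 4 h, then given 1:3 serial dilutions. Ionomycin, terfenadine and panobinostat were the controls. Incubated 4, 24, 48 or 72 h at 37 °C. A reagent containing 400 µM GF-AFC (live-cell protease, ex 400/em 505 nm) and 400 µM bis-AAF-R110 (dead-cell protease, ex 485/em 520 nm) was applied for 30 min at 37 °C. Caspase-Glo 3/7 (DEVD) luminescence was then read after 30 min at room temperature.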

M14 [15] = assay: Cytotoxicity against human M14 cells assessed as cell viability after 4 hrs using bis-AAF-R110 as substrate by ApoTox-Glo triplex assay; format: functional, cell-based; method in brief: as §5
M14 [16] = assay: Cytotoxicity against human M14 cells assessed as cell viability after 4 hrs using GF-AFC as substrate by ApoTox-Glo triplex assay; format: functional, cell-based
Method in brief: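 M14 #5 cells, 1250 per well in serum-free DMEM, pre-incubated 4 h at 37 °C, 5% CO2. Compounds added as 1:3 serial dilutions; incubated 4, 24, 48 and 72 h. Per time point, a reagent containing 400 µM GF-AFC (live-cell protease) and 400 µM bis-AAF-R110 (dead-cell protease) was added for 30 min at 37 °C, then fluorescence was read. Caspase-Glo 3/7 was added next, 30 min at room temperature, then luminescence.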

inhibition [1]: inactive | inhibition [2]: inactive | inhibition [3]: inactive
SMILES: O=C1NC[C@H](Cc2ccccc2)N(C[C@@H]2CCCN2C[C@H](Cc2ccccc2)N2C[C@H](Cc3ccc(O)cc3)N(CCC34CC5CC(CC(C5)C3)C4)C(=O)C2=O)C1=O
Activity (M14 [4]): Active | Activity (M14 [5]): Active | Activity (M14 [6]): inactive | IC50 [7]: 1150 nM | inhibition (B16-F10): Dose-dependent effect | inhibition (SK-MEL-28): Dose-dependent effect | inhibition (M14 [8]): Dose-dependent effect | IC50 (M14 [8]): 750 nM

SMILES: CCC[C@@H]1CNC(=O)C(=O)N1C[C@@H]1CCCN1C[C@H](Cc1ccc(O)cc1)N1C[C@@H](Cc2ccc(O)cc2)N(CC2CCCC2)C(=O)C1=O
inhibition at 100 µM (M14 [9]): 3% | cytotoxicity at 72 h, 100 µM [10]: 7% | inhibition at 100 µM (A549 [11]): 5%

SMILES: CCC[C@@H]1CNC(=O)C(=O)N1C[C@@H]1CCCN1C[C@@H](Cc1ccc(O)cc1)N1C[C@@H](Cc2ccc(O)cc2)N(CC2CCCC2)C(=O)C1=O
inhibition at 100 µM (M14 [9]): 25% | cytotoxicity at 72 h, 100 µM [10]: 11% | inhibition at 100 µM (A549 [11]): 14%

SMILES: CCC[C@@H]1CNC(=O)C(=O)N1C[C@@H]1CCCN1C[C@@H](Cc1ccc(O)cc1)N1C[C@@H](Cc2ccc(O)cc2)N(CC(CC)c2ccccc2)C(=O)C1=O (some centres undefined)
inhibition at 100 µM (M14 [9]): 14% | cytotoxicity at 72 h, 100 µM [10]: 59% | inhibition at 100 µM (A549 [11]): 8%

SMILES: CCC[C@H]1CNC(=O)C(=O)N1C[C@@H]1CCCN1C[C@@H](CC1CCCCC1)N1C[C@H](Cc2ccc(O)cc2)N(CCC23CC4CC(CC(C4)C2)C3)C(=O)C1=O
IC50 (A549 [12]): > 50000 nM | IC50 [13]: > 50000 nM | IC50 (M14 [8]): > 50000 nM

SMILES: CC(C)(C)c1ccc(C(O)CCCN2CCC(C(O)(c3ccccc3)c3ccccc3)CC2)cc1 (centres undefined)
Activity (M14 [14]): Active | Activity (M14 [15]): Active | Activity (M14 [16]): Active

SMILES: CCC[C@@H]1CNC(=O)C(=O)N1C[C@@H]1CCCN1C[C@H](Cc1ccc(O)cc1)N1C[C@H](Cc2ccc(O)cc2)N(CC2CCCC2)C(=O)C1=O
inhibition at 100 µM (M14 [9]): 15% | cytotoxicity at 72 h, 100 µM [10]: 7% | inhibition at 100 µM (A549 [11]): 0%
